PfG6PD inh: PfG6PD (Plasmodium falciparum) enzyme inhibition; PfGluPho enzyme, NADPH resazurin-diaphorase fluorescence; 0.78% of 350,000 active; inhibition, % at 20 µM;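 active = inhibition reaching at least a set limit at 20 µM in the primary screen, cut at about 59% in these data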;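 also: 0% = DMSO wells with substrate and 100% = DMSO wells lacking glucose-6-phosphate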
CXCR6 block: CXCR6 (human) receptor inhibition; O00574; CHO-K1 PathHunter CXCR6 beta-arrestin, luminescence; inhibition, % at 20 µM; 0.36% of 360,000 active; AID 602244; in the data active = inhibition above about 34%, passing the limit was not always enough;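 also: antagonist mode with CXCL16 agonist at 10 nM final; 0% = 10 nM CXCL16 with DMSO and 100% = unstimulated wells without agonist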
Target sequence (O00574 whole entry, looked up): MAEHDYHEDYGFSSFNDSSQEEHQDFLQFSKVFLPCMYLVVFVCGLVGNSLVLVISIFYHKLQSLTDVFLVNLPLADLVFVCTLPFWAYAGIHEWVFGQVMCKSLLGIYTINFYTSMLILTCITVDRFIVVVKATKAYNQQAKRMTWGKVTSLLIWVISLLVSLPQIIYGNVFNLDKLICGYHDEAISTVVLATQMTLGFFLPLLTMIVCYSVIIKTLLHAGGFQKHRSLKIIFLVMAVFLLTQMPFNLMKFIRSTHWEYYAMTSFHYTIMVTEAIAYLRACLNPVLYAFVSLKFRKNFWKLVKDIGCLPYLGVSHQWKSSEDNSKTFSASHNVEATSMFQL
APJ antag: blocks the human apelin receptor APJ | inhibition, % at 20 µM | P35414 | CHO-K1 APJ beta-arrestin complementation, luminescence | 0.32% of 330,000 active;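 active = inhibition above about 40% at 20 µM, limit read from the data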;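 also: cells challenged with 10 nM apelin-13 agonist together with compound; plate controls were apelin-13 plus DMSO wells for no effect and DMSO wells lacking apelin-13 for full effect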
CCR6 antag: blocks CCL20-driven beta-arrestin recruitment at human CCR6; P51684; CHO-K1 CCR6 PathHunter beta-arrestin, luminescence, CCL20-stimulated; inhibition, % at 20 µM; 0.49% of 340,000 active; AID 493098;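 active = compounds whose inhibition of the agonist-driven luminescence signal at 20 µM reaches about 50%, limit read from the data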;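 also: cells stimulated with CCL20 at 14 nM final; plate controls were DMSO with CCL20 for no effect and DMSO without agonist for full effect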
B2AR ag: agonists of human beta-2 adrenergic receptor inducing internalization; AID 504454; 0.43% of 340,000 active; Am2.2-beta2AR cells, FAP receptor internalization, flow cytometry; response, % (test concentration not listed);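 active = response above a set limit, near 3 SD of response in nonfluorescent compounds, cut at about 42% in these data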
APJ agonist: activates the human apelin receptor APJ; CHO-K1 APJ PathHunter beta-arrestin, luminescence; 0% DMSO wells, 100% apelin; 0.11% of 330,000 active; P35414; AID 2520; activation, % at 20 µM;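 active = activation more than six SD over the plate average, tested at 20 µM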;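 also: 0% = DMSO alone and 100% = apelin-13 at 10 nM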
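system = engineered CHO-K1 APJ arrestin reporter cells | input = 1000 cells per well | timing = overnight seeding, 90 min compound at 25 °C, 1 h detection | measured by = enzyme-fragment complementation luminescence | read-out = beta-arrestin recruitment to APJ as agonist activity, luminescent signal | control set = negative DMSO alone, positive Apelin-13 at 10 nM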
APJ antag conf: APJ receptor antagonism confirmation. shares compounds with APJ antag. APJ beta-arrestin recruitment, luminescence, antagonist mode. inhibition, % at 20 µM. 66% of 950 active. AID 2766; in the data active = inhibition above about 50%
* = called active by the depositor; i = inactive; / = no result shown. Shown are actives, neighbours in structure and some others; about 1.7% of the full set was active somewhere.

SMILES	PfG6PD inh	CXCR6 block	APJ antag	CCR6 antag	B2AR ag	APJ agonist	APJ antag conf
CC(C)C[C@@H](CN)NC(=O)c1nc[nH]c1C(=O)N[C@@H](CC(C)C)C(=O)CNC[C@H](C)NC(=O)c1nc[nH]c1C(=O)N[C@@H](C)C(=O)O	-2	-1	/	-8	-11	/	/
NC(=S)Nc1ncc(C(F)(F)F)cc1Cl	6	0	-14	-2	-7	-4	/
Cc1c(C#N)c(O)n(CCO)c(=O)c1N=Nc1ccc(S(N)(=O)=O)cc1	17	31	32	36	0	-6	/
C=CCN1C=C2C(=O)C(C)(OC(=O)CCC(=O)OC)C(=O)C=C2C=C1C1CC1 (stereo unspecified)	42	-15	-80	-18	-1	27	/
ON1C(c2ccccc2C(F)(F)F)N(O)[C@H]2CCCC[C@H]21 (stereo partly specified)	7	20	40*	29	10	-8	38
Cn1c2ccccc2c(=O)c2ccc(C#Cc3ccc(N)cc3)cc21	5	5	-9	20	29	2	/
COc1cc(/C=C2\SC(=S)N(Nc3ncc(C(F)(F)F)cc3Cl)C2=O)ccc1O	1	60*	51*	68*	-344	-20	105*
COc1ccc(N2CCN(CC(=O)Nc3c(C)cccc3C)CC2)cc1	-7	7	/	/	/	/	/
O=C(CN1C(=O)C2CC=CCC2C1=O)OCC(=O)c1ccc(Cl)c([N+](=O)[O-])c1 (stereo unspecified)	-33	58*	79*	79*	7	-32	149*
O=C(NNc1ncc(C(F)(F)F)cc1Cl)c1c(Cl)cccc1Cl	3	18	40	22	-10	-8	65*
CN(C)CCn1c2c(c(SCC(=O)Nc3ccc4c(c3)OCCO4)nc1=O)CCCC2	6	4	9	3	-4	-5	/
CCN1/C(=C/c2ccc3cc(C)ccc3[n+]2CC)Sc2ccc3sccc3c21	61*	37	40*	40	/	6	56*
Cc1nc2cc(N3CCCCC3)c(NC(=O)c3ccncc3)cc2c(=O)n1Cc1ccccc1	3	4	/	3	4	/	/
CCNC(=O)C1(C)CCCN(Cc2ccc(-c3ccccc3)o2)C1 (stereo unspecified)	/	7	/	/	/	/	/
O=C(Cc1ccccc1)NCC(=O)OCC(=O)c1cccc([N+](=O)[O-])c1	-16	22	46*	53*	1	-7	68*
COC(=O)CCC(=O)OC1(C)C(=O)C=C2C=C(C3CC3)N(CCCCO)C=C2C1=O (stereo unspecified)	52	-27	-22	-8	3	13	/
CCN1CCN(c2nc3sc4c(c3c(=O)n2-c2ccc(OC)cc2)CCCCC4)CC1	-6	2	-28	9	-33	-2	/
C=CC(=O)Nc1cccc(Oc2ccnc(Nc3ccc(N4CCN(C)CC4)cc3)n2)c1	36	1	/	4	7	/	/
Cc1cc([N+](=O)[O-])ccc1NC(=S)NC(=O)C(c1ccccc1)c1ccccc1	0	35	42*	53*	7	-11	52*
Nc1ccn([C@@H]2O[C@H](C(=O)NCC(F)(F)F)[C@@H](O)[C@H]2O)c(=O)n1	/	-3	/	/	/	/	/
CCCCn1c(N)c(-c2nc3ccccc3s2)c2c([N+](=O)[O-])nn(C)c(=O)c21	5	6	10	12	27	1	/
Cc1ccc(C(=O)COC(=O)CCC(=O)Nc2ccccc2Cl)cc1[N+](=O)[O-]	-16	17	44*	33	-7	-8	75*
Oc1cccc2ccc(/C=C/c3ccccc3Cl)nc12	11	35	46*	45	6	-10	82*
O=C(CSc1ncnc2c1cnn2-c1ccccc1)Nc1ccccc1	-13	0	54*	11	-3	2	27
Cc1ccccc1CS(=O)(=O)CCC(=O)NCCCN1CCN(c2ccccc2F)CC1	-14	2	0	15	-4	-1	/
SMILES	PfG6PD inh	CXCR6 block	APJ antag	CCR6 antag	B2AR ag	APJ agonist	APJ antag conf
COc1ccc(C2C(C#N)=C(N)SC(N)=C2C#N)cc1OC	22	4	-8	16	-3	-4	/
COC(=O)C1=C(C)N(Cc2ccccc2)C(=NCC(C)C)N[C@H]1c1cccc(F)c1	-2	2	48*	8	31	-4	84*
O=C(CN1C(=O)c2ccccc2C1=O)NCC(=O)OCC(=O)c1cccc([N+](=O)[O-])c1	-13	24	70*	49	-2	-9	103*
CCN(CC1CCCO1)C(=O)c1cc(COc2ccccc2SC)on1 (stereo unspecified)	-2	-8	-43	13	1	11	/
O=C(Nc1nc2ccc(F)cc2s1)c1ccccn1	-7	/	77*	65*	/	-11	68*
COc1ccc(/C=C2/C(=O)N(c3ccccc3)N=C2C)cc1	9	2	12	10	0	2	/
O=C(COc1coc(CN2CCN(c3ccc(F)cc3)CC2)cc1=O)NC1CCCCC1	-16	-1	/	14	3	/	/
COc1cc(/C=C2\SC(=S)N(NC(=O)c3cccnc3)C2=O)ccc1O	-52	36	42*	49	2	-7	95*
Cc1cc(C)nc(NNS(=O)(=O)c2c(F)cc(F)cc2Br)n1	21	33	67*	47	-5	-11	114*
O=[N+]([O-])c1ccc(S(=O)(=O)N2CCN=C2SCc2cccnc2)cc1	-18	-22	-26	11	-11	3	/
Cc1nn(-c2nc3ccccc3[nH]2)c(N)c1-c1ccc(Cl)cc1	18	34	46*	43	-2	-6	0
COc1ccc(NS(=O)(=O)c2cc([N+](=O)[O-])ccc2N/N=C\c2c(C)[nH]c3ccccc23)cc1	12	36	75*	41	-578	-19	99*
O=C(Nc1ccc2nc(-c3cccnc3)[nH]c2c1)c1ccccc1F	31	-3	-5	-2	-2	1	/
COc1ccc(NC(=O)c2cc(-c3cc(C)cc(F)c3)n[nH]2)cc1OC	/	-10	/	/	/	/	/
Clc1ccc(Sc2oc(/C=N/n3cnnc3)cc2Br)cc1	50	-5	-24	-14	-11	1	/
CCOC(=O)C1=C(C)N=c2s/c(=C/c3cccc([N+](=O)[O-])c3O)c(=O)n2C1c1cc(OC)c(OC)c(OC)c1 (stereo unspecified)	51	34	40*	55*	18	-7	90*
COc1ccc(Cn2nnnc2C(c2cc(OC)ccc2OC)N2CCC(C(N)=O)CC2)cc1 (stereo unspecified)	-8	-2	43*	-3	2	-1	20
O=C1c2ccccc2C(=O)N1c1nccs1	-6	7	/	12	1	/	/
O=C1Nc2ccc(F)cc2C12Nc1ccccc1-c1nnc(SCc3ccccc3Cl)nc1O2 (stereo unspecified)	-14	22	53*	40	-3	-4	75*

High-throughput results: PubChem BioAssay, several laboratories
